The results in this text go back to ChEMBL document CHEMBL4725355, “Design, Synthesis, and Preclinical Evaluation of 3-Methyl-6-(5-thiophenyl)-1,3-dihydro-imidazo[4,5-b]pyridin-2-ones as Selective GluN2B Negative Allosteric Modulators for the Treatment of Mood Disorders” (J Med Chem, 2020).

By IC50 is commonly meant the concentration needed to halve the response being measured. A word on the efflux ratio: it is a quotient of directional permeabilities that is used to spot active efflux. A word on the Ki: it is the dissociation constant of the complex between target and ligand, obtained from inhibition or displacement. Higher therefore signals weaker binding. For orientation: solubility means the dissolved amount per volume that the medium holds. Usually clearance stands for the volume of plasma or blood freed of the substance per unit of time. Lower therefore signals a low capacity for elimination. Usually half-life stands for the time needed for the level to fall by half in the phase considered. Higher therefore signals slow decline. Broadly, the Cmax is the highest concentration seen after dosing. The bioavailability is dose-corrected exposure relative to a reference, in per cent. Low values mean little systemic uptake, high ones much systemic uptake.

The nature of data set [1]: Negative allosteric modulation of human GluN1a/GluN2B receptor expressed in CHO cells assessed as inhibition of glutamate and glycine-induced calcium flux preincubated for 5 mins followed by glutamate and glycine addition and measured after 5 mins by calcium 5 dye based FLIPR assay. The class given is cell-based. The essentials:
(§1)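 Tet-On CHO T-Rex cells expressing hGluN1a with GluN2A, 2B, 2C or 2D, plated at 20,000 cells/well and induced 24 h before the assay in the presence of ketamine. Cells loaded 1 h at room temperature with Calcium 5 dye, pH 7.4 HEPES buffer. Compound added 5 min, then glutamate (~EC80) plus 10 µM glycine for 5 min; FLIPR fluorescence normalized to control wells. Three independent runs in duplicate (two for some).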
(Calcium flux is commonly read through the fluorescence of an indicator in the cells.)

Data set [2] in a line: Efflux ratio of apparent permeability across basolateral to apical side over apical to basolateral side in MDCK-MDR1 cells at 5 uM measured after 60 mins by LC-MS/MS analysis. The class given is ADME, cell-based, Canis lupus familiaris. The settings on record: dog. The essentials: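 MDCK-MDR1 cells, passages 6-30, seeded at 3.4×10^5 cells/cm² and cultured 3 days. Test compound at 5 µM final (1% DMSO) in HBSS, pH 7.4, applied to the donor side. A→B and B→A runs at 37 °C for 60 min, in duplicate, quantified by LC/MS/MS. Efflux ratio taken as B-A/A-B; monolayer integrity checked by lucifer yellow.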

The target in data set [3] is Voltage-gated inwardly rectifying potassium channel KCNH2 (Homo sapiens, UniProt Q12809). In words: Inhibition of human ERG expressed in CHO cells measured after 5 mins by Qpatch method. The class given is cell-based. The method in brief:
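CHO cells stably expressing hERG, whole-cell QPatch. Vehicle applied 5 min, then 0.3, 3.0, 10 and 30 µM in rising order, each concentration applied twice. Current measured after 5 min as the average of 3 voltage pulses; block taken relative to vehicle pretreatment, mean ± SEM.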
On the technique in general: Patch clamp records ionic current or voltage across a cell membrane.

Data set [4] can be described thus: Displacement of 3-[3H] 1-(azetidin-1-yl)-2-[6-(4-fluoro-3-methyl-phenyl)pyrrolo[3,2-b]pyridin-1-yl]ethanone from GluN1a/GluN2B receptor in rat cortex membranes measured after 2 hrs by liquid scintillation counting method. The class given is cell membranes. The method in brief:
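Rat adult cortex was homogenized in 50 mM Tris pH 7.4, and membranes were washed by centrifugation. Membranes were incubated with the [3H] pyrrolopyridine tracer and test compound for 2 h at room temperature with shaking. Non-specific binding was defined with 10 µM CP-101,606. Bound tracer was separated by filtration on PEI-soaked GF/B filters and counted by liquid scintillation. Ki was obtained from a competition fit using tracer Kd; three independent runs in duplicate.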

A short description of data set [5]: Metabolic stability in human liver microsomes assessed as extraction ratio at 1 uM after 5 to 60 mins in presence of NADPH by LC-MS/MS analysis. The class given is ADME, Microsome. The settings on record: time 5-60 min, read-out: ERH. The essentials: (§2)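 Human and rat liver microsomes, run in duplicate; stability reported as microsomal extraction ratio.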
A general note: Microsomes from liver hold many membrane-bound enzymes, among them those of drug oxidation.

Data set [6] in a line: Metabolic stability in rat liver microsomes assessed as extraction ratio at 1 uM after 5 to 60 mins in presence of NADPH by LC-MS/MS analysis. The class given is ADME, Microsome. The following applies: time 5-60 min, read-out: ERH. The method in brief:
as §2

Data set [7] can be described thus: Stability of compound in phosphate buffer at pH 2 assessed as drug decomposition measured after 24 h. The following applies: pH 2, 24 h.
The nature of data set [8]: Stability of compound in phosphate buffer at pH 7 assessed as drug decomposition measured after 24 h. The settings on record: pH 7, 24 h.
Data set [9] is described as follows: Solubility of compound in phosphate buffer at pH 2 measured after 3 days. The class given is physicochemical. The settings on record: time 3 day. The essentials:
(§3)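 Solubility in aqueous buffer at pH 2 and pH 7, and in simulated gastric and intestinal fluids.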

The nature of data set [10]: Solubility of compound in phosphate buffer at pH 7 measured after 3 days. The class given is physicochemical. The settings on record: time 3 day. The essentials:
as §3

The nature of data set [11]: Protein binding in human plasma at 1 uM after 6 hrs by equilibrium dialysis method. The class given is ADME, cell-free. The following applies: read-out: PPB (converted).
A short description of data set [12]: Clearance in Sprague-Dawley rat at 0.5 mg/kg, iv using 20% HP-beta-CD formulation by LC-MS/MS analysis. The class given is ADME, organism-based. The following applies: in vivo. The method in brief:
(§4)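 Rat PK with IV and PO dosing, n=3. The usual doses were 0.5 mg/kg IV and 2.5 mg/kg PO in 20% HP-β-CD. One compound was instead given at 0.1 mg/kg IV and 0.5 mg/kg PO.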

Data set [13] in a line: Volume of distribution at steady state in Sprague-Dawley rat at 0.5 mg/kg, iv or 2.5 mg/kg, po using 20% HP-beta-CD formulation by LC-MS/MS analysis. The following applies: in vivo, read-out: Vdss. The class given is ADME, organism-based. The essentials: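 Rat PK at 0.5 mg/kg i.v. and 2.5 mg/kg p.o., vehicle 20% HP-β-CD. n=3, values given as mean ± SD.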
A short description of data set [14]: Half life in Sprague-Dawley rat at 0.5 mg/kg, iv or 2.5 mg/kg, po using 20% HP-beta-CD formulation by LC-MS/MS analysis. The class given is ADME, organism-based. The settings on record: in vivo. The method in brief: (§5)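 Rats dosed 0.5 mg/kg i.v. and 2.5 mg/kg p.o., n=3 ± SD. Default vehicle is 20% HP-β-CD; one PK set used 1:1 PEG400/water and another 30% SBE-β-CD.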

Data set [15] can be described thus: Cmax in Sprague-Dawley rat at 0.5 mg/kg, iv or 2.5 mg/kg, po using 20% HP-beta-CD formulation by LC-MS/MS analysis. The arrangement: dose 2.5 mg/kg. The class given is ADME, organism-based. The settings on record: in vivo. The essentials:
as §4

A short description of data set [16]: Oral bioavailability in Sprague-Dawley rat at 2.5 mg/kg using 20% HP-beta-CD formulation by LC-MS/MS analysis. The class given is ADME, organism-based. The settings on record: in vivo. The essentials: as §5
Data set [17] is described as follows: Negative allosteric modulation of human GluN1a/GluN2A receptor expressed in CHO cells assessed as inhibition of glutamate and glycine-induced calcium flux preincubated for 5 mins followed by glutamate and glycine addition and measured after 5 mins by calcium 5 dye based FLIPR assay. The class given is cell-based. The essentials: as §1
A short description of data set [18]: Negative allosteric modulation of human GluN1a/GluN2C receptor expressed in CHO cells assessed as inhibition of glutamate and glycine-induced calcium flux preincubated for 5 mins followed by glutamate and glycine addition and measured after 5 mins by calcium 5 dye based FLIPR assay. The class given is cell-based. The essentials:
as §1

The nature of data set [19]: Negative allosteric modulation of human GluN1a/GluN2D receptor expressed in CHO cells assessed as inhibition of glutamate and glycine-induced calcium flux preincubated for 5 mins followed by glutamate and glycine addition and measured after 5 mins by calcium 5 dye based FLIPR assay. The class given is cell-based. The essentials:
as §1

≈ marks a conversion by molar mass, not a printed value.

Chain of Voltage-gated inwardly rectifying potassium channel KCNH2 (Q12809 whole entry): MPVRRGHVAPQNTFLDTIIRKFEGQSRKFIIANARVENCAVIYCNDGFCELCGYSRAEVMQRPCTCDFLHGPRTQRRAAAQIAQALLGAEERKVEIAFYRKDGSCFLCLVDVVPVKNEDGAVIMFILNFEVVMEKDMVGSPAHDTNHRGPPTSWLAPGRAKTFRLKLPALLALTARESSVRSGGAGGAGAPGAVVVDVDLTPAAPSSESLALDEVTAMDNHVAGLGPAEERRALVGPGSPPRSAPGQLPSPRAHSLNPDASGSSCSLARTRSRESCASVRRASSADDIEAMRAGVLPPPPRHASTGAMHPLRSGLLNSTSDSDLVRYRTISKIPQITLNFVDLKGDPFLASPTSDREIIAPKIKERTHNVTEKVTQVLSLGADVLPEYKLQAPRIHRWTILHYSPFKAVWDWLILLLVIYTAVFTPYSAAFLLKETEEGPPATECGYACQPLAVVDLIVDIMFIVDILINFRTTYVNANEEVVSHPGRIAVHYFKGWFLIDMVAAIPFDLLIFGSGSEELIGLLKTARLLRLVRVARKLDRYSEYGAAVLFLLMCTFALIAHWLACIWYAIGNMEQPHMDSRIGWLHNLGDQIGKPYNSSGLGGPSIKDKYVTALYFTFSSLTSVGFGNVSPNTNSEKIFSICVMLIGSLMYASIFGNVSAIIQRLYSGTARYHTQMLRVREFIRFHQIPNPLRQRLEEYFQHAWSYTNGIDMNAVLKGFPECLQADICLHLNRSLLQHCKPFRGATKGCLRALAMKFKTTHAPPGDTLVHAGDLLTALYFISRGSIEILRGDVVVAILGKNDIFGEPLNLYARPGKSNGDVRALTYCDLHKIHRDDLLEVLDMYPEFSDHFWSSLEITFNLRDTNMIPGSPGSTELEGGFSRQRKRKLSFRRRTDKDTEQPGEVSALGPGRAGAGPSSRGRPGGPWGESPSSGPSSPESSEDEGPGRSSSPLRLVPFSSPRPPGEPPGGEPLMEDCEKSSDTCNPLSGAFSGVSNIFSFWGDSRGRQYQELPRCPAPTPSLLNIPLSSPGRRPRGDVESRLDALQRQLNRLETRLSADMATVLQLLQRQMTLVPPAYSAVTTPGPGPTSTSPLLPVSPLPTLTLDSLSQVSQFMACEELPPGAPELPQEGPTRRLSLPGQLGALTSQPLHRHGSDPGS

On to `Cn1c(=O)n(CC(=O)N2CCC2)c2cc(-c3ccc(C(F)F)s3)cnc21`, for which the IC50 was 6 nM in [1] and above 10000 nM in data set [3]. Further, the efflux ratio at 1 h, 5 µM in data set [2] is 5.8. The affinity in data set [4] corresponds to a Ki of 19 nM. For the same molecule, the figures for the hepatic extraction ratio at 1 µM in [5] and in data set [6] were 0.46 and 0.58, respectively. Further, the Stabilty result in data set [7] and in data set [8] was “Unstable” in each case.

As for `CN(C)C(=O)Cn1c(=O)n(C)c2ncc(-c3cccc(C(F)(F)F)c3)cc21`, the IC50 in [1] was 47 nM; in data set [3] it was above 10000 nM. The solubility at 72 h in [9] and in data set [10] was 6 µM (≈ 2.27 µg/mL) throughout. In addition, the efflux ratio at 1 h, 5 µM in data set [2] stood at 7. The same molecule yielded an inhibition constant (Ki) in [4] of 19 nM. Also, the hepatic extraction ratio at 1 µM in data set [5] was found to be 0.38; in data set [6], 0.31.

For the molecule `Cn1c(=O)n(CC(=O)N2CCC2)c2cc(-c3cccc(C(F)(F)F)c3)cnc21`, the results for the IC50 in data set [1] and in data set [3] were 97 nM and above 10000 nM, respectively. In addition, the solubility at 72 h amounted to 19 µM (≈ 7.42 µg/mL) in data set [9] and 23 µM (≈ 8.98 µg/mL) in [10]. Besides, in data set [2], the efflux ratio at 1 h, 5 µM came to 9. Besides, the fraction unbound at 6 h, 1 µM in data set [11] is 0.052. For the same molecule, the affinity in data set [4], expressed as Ki, was 19 nM. For the same molecule, the figures for the hepatic extraction ratio at 1 µM in data set [5] and in data set [6] were below 0.3 and below 0.2, respectively.

As to `Cc1ccc(-c2cnc3c(c2)n(CC(=O)N2CCC2)c(=O)n3C)s1`, the IC50 in data set [1] was 25 nM; in data set [3], above 10000 nM. Further, the solubility at 72 h in data set [9] is 39 µM (≈ 13.4 µg/mL); in data set [10], 48 µM (≈ 16.4 µg/mL). For the same molecule, the efflux ratio at 1 h, 5 µM in [2] stood at 3.2. Also, the inhibition constant (Ki) in [4] was found to be 44 nM. Further, the results for the hepatic extraction ratio at 1 µM in data set [5] and in data set [6] were 0.56 and 0.78, respectively. For the same molecule, the clearance in data set [12] was found to be 114 mL/min/kg. For the same molecule, the Vd in data set [13] was determined as 1.1 L/kg. Further, in data set [14], the half-life was 12 min. Further, the concentration in [15] peaked (Cmax) at 6 ng/mL. The bioavailability in [16] stood at 1%.

As for `Cn1c(=O)n(CC(=O)N2CCC2)c2cc(-c3cc(C(F)F)cs3)cnc21`, the values for the IC50 in [1] and in data set [3] were 79 nM and above 10000 nM, respectively. The efflux ratio at 1 h, 5 µM in data set [2] amounted to 9.1. In data set [4], affinity was put at a Ki of 59 nM. Further, the hepatic extraction ratio at 1 µM in data set [5] was below 0.3; in data set [6] it was 0.52. Further, the Stabilty entry in data set [7] and in data set [8] was “Unstable” each time.

Take `Cn1c(=O)n(CC(=O)N2CCC2)c2cc(-c3ccc(C4CC4)s3)cnc21`: the IC50 in [1] was 81 nM; in [3], above 10000 nM. In data set [4], this molecule displayed a Ki of 63 nM.

Take `Cn1c(=O)n(CC(=O)N2CC(F)C2)c2cc(-c3cccc(C(F)(F)F)c3)cnc21`: the IC50 in [1] is 118 nM; in data set [3], above 10000 nM. In addition, the solubility at 72 h in data set [9] turned out to be 17 µM (≈ 6.94 µg/mL); in data set [10] it was 16 µM (≈ 6.53 µg/mL). The efflux ratio at 1 h, 5 µM in data set [2] came out at 7. In [4], this molecule showed a Ki of 25 nM. Further, the hepatic extraction ratio at 1 µM was below 0.3 in [5] and below 0.2 in data set [6].

In the case of `Cc1csc(-c2cnc3c(c2)n(CC(=O)N(C)C)c(=O)n3C)c1`, the values for the IC50 in data set [1] and in data set [3] were 216 nM and above 10000 nM, respectively. Besides, the figures for the solubility at 72 h in data set [9] and in data set [10] were 31 µM (≈ 10.2 µg/mL) and 25 µM (≈ 8.26 µg/mL), respectively. Further, in data set [2], the efflux ratio at 1 h, 5 µM is 3.5. Affinity in data set [4] was put at a Ki of 270 nM. Also, the hepatic extraction ratio at 1 µM is 0.59 in [5] and 0.82 in [6].

Take `O=C(Cn1c(=O)[nH]c2ncc(-c3cccc(C(F)(F)F)c3)cc21)NC1CC1`: the IC50 in [17], in [18], in data set [19] and in [3] was above 10000 nM each time. Besides, the solubility at 72 h in data set [9] and in [10] was below 4 µM throughout. Also, in data set [11], the fraction unbound at 6 h, 1 µM was 0.004.
